Test results reported in publication PMC4931877 (The Journal of Pharmacology and Experimental Therapeutics, 2016).

Legend:
[1] = MAD study plasma pharmacokinetics; format: in vivo, human; settings: for half-life / concentration at 24 h / Cmax: human, plasma, oral; for concentration at 24 h: C24 GM (CV%); for Cmax: Cmax GM (CV%)
Summary of the method: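 EDTA plasma was sampled at 0–24 h postdose on days 1 and 14, intensively on day 28, and at trough on days 5–25. Drug was measured by validated LC-MS/MS. Parameters are noncompartmental, with trapezoidal and log-trapezoidal AUC. Half-life is ln2/k from a least-squares terminal slope on days 14 and 28.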

[2] = MAD study safety and tolerability; format: in vivo, human
Summary of the method: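 Multiple-dose healthy young and elderly subjects were assessed by vital signs, physical examination, 12-lead ECG and clinical laboratory tests. AEs were spontaneously reported or elicited, and their onset, duration, intensity, seriousness, relatedness and action taken were recorded. AEs were coded by MedDRA 12.1 system organ class and preferred term. Columbia suicidality ratings were also collected.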

CSF Aβ peptides = experiment: MAD study pharmacodynamic effects on CSF Aβ peptides; format: in vivo, human
[3] = tested on: plasma Aβ40, Aβ42, and total Aβ; experiment: SAD study pharmacodynamic effects on plasma Aβ; format: in vivo, human
Summary of the method: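 Single oral doses of 10–1200 mg were given as solution or capsule. Blood tubes were inverted and iced, then centrifuged within 30 min at room temperature for 15 min at about 1000g. Plasma was stored at −80°C. Aβ40 and Aβ42 were measured by Luminex duplex immunoassay and total Aβ by MSD, in duplicate.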

[4] = tested on: plasma Aβ40, Aβ42, and total Aβ; experiment: MAD study pharmacodynamic effects on plasma Aβ; format: in vivo, human
Summary of the method: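 Healthy volunteers were dosed once daily at 50, 100 or 200 mg for up to 28 days. EDTA plasma was stored at −80°C. Aβ40 and Aβ42 were measured by Luminex duplex immunoassay (LLOQ 30 and 3 pg/ml) and total Aβ by MSD (LLOQ 50 pg/ml), in duplicate. Values are % change from baseline, analysed by repeated-measures ANCOVA.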

CYP3A4 = CYP3A4 (Homo sapiens, UniProt P08684); experiment: Plasma 4βHC biomarker of CYP3A4 in the MAD study; format: in vivo; settings: any treatment cohort of the MAD study
Chain of CYP3A4 (P08684 whole entry): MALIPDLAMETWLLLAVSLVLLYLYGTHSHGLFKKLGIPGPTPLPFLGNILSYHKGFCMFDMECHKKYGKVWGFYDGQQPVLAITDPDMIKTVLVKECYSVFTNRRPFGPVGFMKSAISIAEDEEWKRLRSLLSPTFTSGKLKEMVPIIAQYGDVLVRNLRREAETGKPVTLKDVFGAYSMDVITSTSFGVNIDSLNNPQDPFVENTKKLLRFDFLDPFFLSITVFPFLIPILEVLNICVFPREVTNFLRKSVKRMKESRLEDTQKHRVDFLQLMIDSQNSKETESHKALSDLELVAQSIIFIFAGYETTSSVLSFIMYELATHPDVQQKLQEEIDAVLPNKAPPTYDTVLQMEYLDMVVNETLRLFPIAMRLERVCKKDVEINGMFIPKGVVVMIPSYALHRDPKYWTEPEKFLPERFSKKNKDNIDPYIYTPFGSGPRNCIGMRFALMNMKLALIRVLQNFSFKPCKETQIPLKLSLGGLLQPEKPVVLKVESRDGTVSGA
Summary of the method: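 During once-daily multiple dosing, plasma 4β-hydroxycholesterol was quantified by validated LC-MS/MS (LLOQ 2 ng/ml for 50 μl plasma). 4α-Hydroxycholesterol and total cholesterol were measured as normalisation factors.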

[5] = 50 mg, MAD panel 1, 50 mg once daily, day 1
[6] = 50 mg, MAD panel 1, 50 mg once daily, day 14
[7] = 50 mg, MAD panel 1, 50 mg once daily, day 28

With CNc1nc(Nc2ccc(-n3cnc(C)n3)c(OC)c2)nc2c1CC[C@H]2c1ccc(F)cc1 [BMS-932481, (S)-7-(4-fluorophenyl)-N2-(3-methoxy-4-(3-methyl-1H-1,2,4-triazol-1-yl)phenyl)-N4-methyl-6,7-dihydro-5H-cyclopenta[d]pyrimidine-2,4-diamine] the steady state achieved ([1]; MAD 50- and 100-mg dose groups) was at most 14 days, the “dose proportionality of plasma exposure” value ([1]; MAD day 14) was “greater than dose proportionality” and the “slope for AUCτ versus dose” value ([1]; MAD day 14, 95% CI, 1.03–1.88, r^2 = 0.81) was 1.46. For the same compound, the “slope for Cmax versus dose” value ([1]; MAD day 14, 95% CI, 1.06–1.67, r^2 = 0.9) was 1.36, the “dose proportionality of plasma exposure” value ([1]; first dose (day 1) of multiple-dose administrations, 50 to 200 mg) was “dose proportional” and the half-life ([1]; 50 mg) was 24 h. The concentration at 24 h [1, 5] was 47 ng/mL, the concentration at 24 h [1, 6] was 204 ng/mL and the concentration at 24 h [1, 7] was 165 ng/mL. It also gave a Cmax [1, 5] of 134 ng/mL, a Cmax [1, 6] of 323 ng/mL and a Cmax [1, 7] of 293 ng/mL. For the same compound, the half-life ([1]; 100 mg) was 29 h, the concentration at 24 h ([1]; 100 mg, MAD panel 2, 100 mg once daily, day 1) was 87 ng/mL and the half-life ([1]; 200 mg) was 37 h. For the same compound, the concentration at 24 h ([1]; 200 mg, MAD panel 3, 200 mg once daily, day 1) was 220 ng/mL, the “accumulation after multiple dosing” value ([1]; multiple dosing) was “approximately 3 fold” and the “ECG- or vital sign–related AEs” value ([2]; MAD) was “no ECG- or vital sign–related AEs”. The “subjects with increases in total bilirubin” value ([2]; MAD 50 mg, three of six) was 50%, the “subjects with low leukocyte counts” value ([2]; MAD 50 mg, three of six) was 50% and the “subjects with increases in total bilirubin” value ([2]; MAD 100 mg, three of six) was 50%. For the same compound, the “subjects with increases in bilirubin” value ([2]; MAD 200 mg, five of six) was 83%, the “subjects with low estimated creatinine clearance” value ([2]; MAD 200 mg, three of six) was 50% and the “subjects with low leukocyte counts” value ([2]; MAD 200 mg, three of six) was 50%. For the same compound, the AEs ([2]; MAD, 50 mg) was 5 (83.3) n (%), the Deaths ([2]; MAD, 50 mg) was 0 n (%) and the “Discontinuation due to AEs” value ([2]; MAD, 50 mg) was 0 n (%). The “Elevated ALT (marked laboratory abnormality)” value ([2]; MAD, 50 mg) was 0 n (%), the “Elevated bilirubin (marked laboratory abnormality)” value ([2]; MAD, 50 mg) was 3 (50.0) n (%) and the “Elevates AST (marked laboratory abnormality)” value ([2]; MAD, 50 mg) was 0 n (%). For the same compound, the “Low hematocrit (marked laboratory abnormality)” value ([2]; MAD, 50 mg) was 1 (16.7) n (%), the “Low hemoglobin (marked laboratory abnormality)” value ([2]; MAD, 50 mg) was 2 (33.3) n (%) and the “Low leukocytes (marked laboratory abnormality)” value ([2]; MAD, 50 mg) was 3 (50.0) n (%). The “Low lymphocytes (marked laboratory abnormality)” value ([2]; MAD, 50 mg) was 1 (16.7) n (%), the “Low neutrophils (marked laboratory abnormality)” value ([2]; MAD, 50 mg) was 0 n (%) and the SAEs ([2]; MAD, 50 mg) was 0 n (%). The “Treatment-related AEs” value ([2]; MAD, 50 mg) was 3 (50.0) n (%), the AEs ([2]; MAD, 100 mg) was 4 (66.7) n (%) and the Deaths ([2]; MAD, 100 mg) was 0 n (%). For the same compound, the “Discontinuation due to AEs” value ([2]; MAD, 100 mg) was 0 n (%), the “Elevated ALT (marked laboratory abnormality)” value ([2]; MAD, 100 mg) was 0 n (%) and the “Elevated bilirubin (marked laboratory abnormality)” value ([2]; MAD, 100 mg) was 3 (50.0) n (%). The “Elevates AST (marked laboratory abnormality)” value ([2]; MAD, 100 mg) was 0 n (%), the “Low hematocrit (marked laboratory abnormality)” value ([2]; MAD, 100 mg) was 1 (16.7) n (%) and the “Low hemoglobin (marked laboratory abnormality)” value ([2]; MAD, 100 mg) was 1 (16.7) n (%). The “Low leukocytes (marked laboratory abnormality)” value ([2]; MAD, 100 mg) was 1 (16.7) n (%), the “Low lymphocytes (marked laboratory abnormality)” value ([2]; MAD, 100 mg) was 0 n (%) and the “Low neutrophils (marked laboratory abnormality)” value ([2]; MAD, 100 mg) was 1 (16.7) n (%). The SAEs ([2]; MAD, 100 mg) was 0 n (%), the “Treatment-related AEs” value ([2]; MAD, 100 mg) was 1 (16.7) n (%) and the AEs ([2]; MAD, 200 mg) was 6 (100.0) n (%). For the same compound, the Deaths ([2]; MAD, 200 mg) was 0 n (%), the “Discontinuation due to AEs” value ([2]; MAD, 200 mg) was 2 (33.3) n (%) and the “Elevated ALT (marked laboratory abnormality)” value ([2]; MAD, 200 mg) was 4 (66.7) n (%). For the same compound, the “Elevated bilirubin (marked laboratory abnormality)” value ([2]; MAD, 200 mg) was 5 (83.3) n (%), the “Elevates AST (marked laboratory abnormality)” value ([2]; MAD, 200 mg) was 2 (33.3) n (%) and the “Low hematocrit (marked laboratory abnormality)” value ([2]; MAD, 200 mg) was 0 n (%). The “Low hemoglobin (marked laboratory abnormality)” value ([2]; MAD, 200 mg) was 1 (16.7) n (%), the “Low leukocytes (marked laboratory abnormality)” value ([2]; MAD, 200 mg) was 3 (50.0) n (%) and the “Low lymphocytes (marked laboratory abnormality)” value ([2]; MAD, 200 mg) was 0 n (%). The “Low neutrophils (marked laboratory abnormality)” value ([2]; MAD, 200 mg) was 2 (33.3) n (%), the SAEs ([2]; MAD, 200 mg) was 2 (33.3) n (%) and the “Treatment-related AEs” value ([2]; MAD, 200 mg) was 4 (66.7) n (%). The “subjects with AEs” value ([2]; MAD, 15 subjects) was 83.3%, the AEs ([2]; MAD, all BMS-932481 doses) was 15 (83.3) n (%) and the Deaths ([2]; MAD, all BMS-932481 doses) was 0 n (%). The “Discontinuation due to AEs” value ([2]; MAD, all BMS-932481 doses) was 2 (11.1) n (%), the “Elevated ALT (marked laboratory abnormality)” value ([2]; MAD, all BMS-932481 doses) was 4 (22.2) n (%) and the “Elevated bilirubin (marked laboratory abnormality)” value ([2]; MAD, all BMS-932481 doses) was 11 (61.1) n (%). For the same compound, the “Elevates AST (marked laboratory abnormality)” value ([2]; MAD, all BMS-932481 doses) was 2 (11.1) n (%), the “Low hematocrit (marked laboratory abnormality)” value ([2]; MAD, all BMS-932481 doses) was 2 (11.1) n (%) and the “Low hemoglobin (marked laboratory abnormality)” value ([2]; MAD, all BMS-932481 doses) was 4 (22.2) n (%). The “Low leukocytes (marked laboratory abnormality)” value ([2]; MAD, all BMS-932481 doses) was 7 (38.9) n (%), the “Low lymphocytes (marked laboratory abnormality)” value ([2]; MAD, all BMS-932481 doses) was 1 (5.6) n (%) and the “Low neutrophils (marked laboratory abnormality)” value ([2]; MAD, all BMS-932481 doses) was 3 (16.7) n (%). The SAEs ([2]; MAD, all BMS-932481 doses) was 2 (11.1) n (%), the “Treatment-related AEs” value ([2]; MAD, all BMS-932481 doses) was 8 (44.4) n (%) and the “subjects with treatment-related AEs” value ([2]; MAD, eight subjects) was 44.4%. The “CSF Aβ42 lowering at exposures at which increases in liver enzymes were observed” value ([2]; after multiple dosing) was “greater than 70%”, the “effect on CSF APL1β28 fragment” value (CSF Aβ peptides; MAD) was “No effects” and the “effect on CSF Aβ14 fragment” value (CSF Aβ peptides; MAD) was “No effects”. The “Mean decrease in CSF Aβ40, change from baseline” value (CSF Aβ peptides; MAD 50 mg, day 28) was −36%, the “Mean decrease in CSF Aβ42, change from baseline” value (CSF Aβ peptides; MAD 50 mg, day 28) was −38% and the “increase of CSF Aβ37, of baseline” value (CSF Aβ peptides; MAD 50 mg, day 28) was 292%. For the same compound, the “Mean decrease in CSF Aβ40, change from baseline” value (CSF Aβ peptides; MAD 100 mg, day 28) was −44%, the “Mean decrease in CSF Aβ42, change from baseline” value (CSF Aβ peptides; MAD 100 mg, day 28) was −46% and the “increase of CSF Aβ37, of baseline” value (CSF Aβ peptides; MAD 100 mg, day 28) was 518%. For the same compound, the “increase of CSF Aβ37, of baseline” value (CSF Aβ peptides; MAD 200 mg, 48, 72 or 96 hours after last dose) was 484%–545, the “CSF Aβ40 and Aβ42 levels four days after the last day of dosing” value (CSF Aβ peptides; MAD 200 mg, 96 hours after last dose) was “still significantly reduced” and the “increase of CSF Aβ38” value (CSF Aβ peptides; MAD, 50 mg) was 20%. For the same compound, the “increase of CSF Aβ38” value (CSF Aβ peptides; MAD, 100 mg) was 69%, the “increase of CSF Aβ38” value (CSF Aβ peptides; MAD, 200 mg) was 68% and the “CSF Aβ42/CSF Aβ40 ratio” value (CSF Aβ peptides; MAD, especially at the 200-mg dose) was “Trends in lowering”. The “effect on CSF AB17” value (CSF Aβ peptides; SAD and MAD (Supplemental Figs. 4C and 5F)) was “slight increases”, the “effect on total Aβ in CSF” value (CSF Aβ peptides; at higher dose levels) was “modest decreases” and the “change in plasma total Aβ” value ([3]; single dose cohorts) was “No changes”. For the same compound, the “effect on plasma Aβ42 and Aβ40” value ([3]; single-dose) was “dose-dependently decreased”, the “decrease of plasma Aβ40 levels” value ([4]; MAD 50-mg dose, up to) was 40%–50 and the “plasma Aβ42 during the dosing period” value ([4]; MAD 100- and 200-mg cohorts) was “below the limit of quantitation”. For the same compound, the “reduction of plasma Aβ42 levels” value ([4]; MAD 200-mg cohort, day 35 (11 days after the last dose)) was 46%, the “change in plasma total Aβ” value ([4]; multiple dose cohorts) was “No changes” and the “effect on plasma Aβ42 and Aβ40” value ([4]; multiple-dose administrations) was “dose-dependently decreased”. The “changes in 4βHC levels” value (CYP3A4) was “no significant changes”.
